From ChEMBL document CHEMBL5375965, “Discovery of New Broad-Spectrum Anti-Infectives for Eukaryotic Pathogens Using Bioorganometallic Chemistry” (J Med Chem, 2023)
Calls of active or inactive are those of the source. The rule behind the calls is not given here.

Experiments:
Brugia pahangi [1] = assay: Antinematodal activity against Brugia pahangi assessed as inhibition of worm motility at day 1 by worminator analysis; assay type: functional; details: time 1 day
In short: (§1)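 Single adult female worm per well in RPMI-1640 (25 mM HEPES, 2.0 g/L NaHCO₃, 5% heat-inactivated FBS, 1X antibiotic/antimycotic), 4 replicate wells, 6 days at 37°C, 5% CO₂. Motility recorded 60 s per plate on days 0, 1, 2, 3 and 6 as pixels displaced/s. Inhibition = (1 − treated MMU/mean 1% DMSO control MMU) × 100, floored at zero. IC₅₀ from 3- and 6-point dilutions.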

Brugia pahangi [2] = assay: Antinematodal activity against Brugia pahangi assessed as inhibition of worm motility at day 2 by worminator analysis; assay type: functional; details: time 2 day; in short: as §1
Brugia pahangi [3] = assay: Antinematodal activity against Brugia pahangi assessed as inhibition of worm motility at day 3 by worminator analysis; assay type: functional; details: time 3 day; in short: as §1
Brugia pahangi [4] = assay: Antinematodal activity against Brugia pahangi assessed as inhibition of worm motility at day 6 by worminator analysis; assay type: functional; details: time 6 day; in short: as §1
Trichuris muris [5] = assay: Antinematodal activity against Trichuris muris assessed as inhibition of worm motility at day 1 by worminator analysis; assay type: functional
In short: (§2)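 Two adult worms per well in RPMI-1640 (25 mM HEPES, 2.0 g/L NaHCO₃, 5% heat-inactivated FBS, 1X antibiotic/antimycotic), 4 replicate wells, 6 days at 37°C, 5% CO₂. Motility recorded 60 s per plate as pixels displaced/s on days 0, 1, 2, 3 and 6. Inhibition = (1 − treated MMU/mean 1% DMSO control MMU) × 100, floored at zero. IC₅₀ from 3- and 6-point dilutions.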

Trichuris muris [6] = assay: Antinematodal activity against Trichuris muris assessed as inhibition of worm motility at day 2 by worminator analysis; assay type: functional; details: time 2 day; in short: as §2
Trichuris muris [7] = assay: Antinematodal activity against Trichuris muris assessed as inhibition of worm motility at day 5 by worminator analysis; assay type: functional; details: time 5 day
Trichuris muris [8] = assay: Antinematodal activity against Trichuris muris assessed as inhibition of worm motility at day 6 by worminator analysis; assay type: functional; details: time 6 day; in short: as §2
Brugia pahangi [9] = assay: Antinematodal activity against Brugia pahangi assessed as inhibition of worm motility measured immediately by worminator analysis; assay type: functional; in short: as §1
Trichuris muris [10] = assay: Antinematodal activity against Trichuris muris assessed as inhibition of worm motility measured immediately by worminator analysis; assay type: functional; in short: as §2
Saccharomyces cerevisiae [11] = assay: Antifungal activity against Saccharomyces cerevisiae harboring heterozygous UTP14 deletion mutant assessed as sensitivity by measuring ratio of control intensity to treatment intensity by chemogenomic screening analysis relative to control; assay type: functional
Saccharomyces cerevisiae [12] = assay: Antifungal activity against Saccharomyces cerevisiae harboring heterozygousYDL144C deletion mutant assessed as sensitivity by measuring ratio of control intensity to treatment intensity by chemogenomic screening analysis relative to control; assay type: functional
Saccharomyces cerevisiae [13] = assay: Antifungal activity against Saccharomyces cerevisiae harboring heterozygous YPR136C deletion mutant assessed as sensitivity by measuring ratio of control intensity to treatment intensity by chemogenomic screening analysis relative to control; assay type: functional
Saccharomyces cerevisiae [14] = assay: Antifungal activity against Saccharomyces cerevisiae harboring heterozygous HYP2 deletion mutant assessed as sensitivity by measuring ratio of control intensity to treatment intensity by chemogenomic screening analysis relative to control; assay type: functional
Saccharomyces cerevisiae [15] = assay: Antifungal activity against Saccharomyces cerevisiae harboring heterozygous ENP1 deletion mutant assessed as sensitivity by measuring ratio of control intensity to treatment intensity by chemogenomic screening analysis relative to control; assay type: functional
Candida albicans [16] = assay: Antifungal activity against Candida albicans CAAL28 infected in BALB/c mouse candidiasis model administered once daily for 3 days; assay type: functional, organism-based; details: CAAL28, 72 h
Candida albicans [17] = assay: Antifungal activity against Candida albicans CAAL28 infected in BALB/c mouse candidiasis model assessed as animal survival pre-infected for 1 hr followed by compound addition at 10 mg/kg administered once daily for 3 days and measured on day 4 (reference value: 25%); assay type: functional; details: time 4 day
Brugia pahangi [18] = assay: Antinematodal activity against Brugia pahangi by worminator analysis; assay type: functional, organism-based; in short: as §1
Trichuris muris [19] = assay: Antinematodal activity against Trichuris muris by worminator analysis; assay type: functional, organism-based; in short: as §2
Brugia pahangi [20] = assay: Antinematodal activity against Brugia pahangi infected in mongolian jirds assessed as reduction in worm burden at 10 mg/kg, po administered twice daily for 5 days; assay type: functional, organism-based; details: time 5.0 day
In short: (§3)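 Male jirds (5–7 weeks, 50–60 g) infected ip with 200 L3. Oral dosing in 5% glucose started 5 months post-infection; vehicle received 5% glucose. Necropsy 5 days after last dose (6 animals/treated group, 9 vehicle). Worms recovered and counted. Ex vivo MF release compared by Kruskal–Wallis/Dunn. Embryograms were scored blinded by hemocytometer, ≥200 stages per female, 6–9 females/group, and analysed by two-way ANOVA/Dunnett versus vehicle.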

Brugia pahangi [21] = assay: Antinematodal activity against Brugia pahangi infected in mongolian jirds assessed as reduction in worm fecundity at 10 mg/kg, po administered twice daily for 5 days; assay type: functional, organism-based; details: time 5.0 day; in short: as §3
Brugia pahangi [22] = assay: Antinematodal activity against Brugia pahangi infected in mongolian jirds assessed as reduction in reproductive output at 10 mg/kg, po administered twice daily for 5 days; assay type: functional, organism-based; details: time 5.0 day; in short: as §3
Brugia pahangi [23] = assay: Antinematodal activity against Brugia pahangi infected in mongolian jirds assessed as reduction in number of eggs at 10 mg/kg, po administered twice daily for 5 days; assay type: functional, organism-based; details: time 5.0 day; in short: as §3
Brugia pahangi [24] = assay: Antinematodal activity against Brugia pahangi infected in mongolian jirds assessed as increase in number of deformed eggs at 10 mg/kg, po administered twice daily for 5 days; assay type: functional, organism-based; details: time 5.0 day; in short: as §3
Brugia pahangi [25] = assay: Antinematodal activity against Brugia pahangi infected in mongolian jirds assessed as reduction in number of microfilarial release at 10 mg/kg, po administered twice daily for 5 days; assay type: functional, organism-based; details: time 5.0 day; in short: as §3
Brugia pahangi [26] = assay: Antinematodal activity against Brugia pahangi infected in mongolian jirds assessed as tissue damage in reproductive tracts pre-infected for 5 months followed by compound addition at 10 mg/kg, po administered twice daily for 5 days; assay type: functional, organism-based; details: time 5.0 day
In short: (§4)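 Male jirds (5–7 weeks, 50–60 g) infected ip with 200 L3. At 5 months, dosed orally in 5% glucose; vehicle received 5% glucose. Necropsy 5 days after last dose. Adult females fixed in 2.5% glutaraldehyde/2% paraformaldehyde in 0.1 M cacodylate, Spurr-embedded, ultrathin sections contrasted with uranyl substitute and lead citrate, imaged by TEM.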

Brugia pahangi [27] = assay: Antinematodal activity against Brugia pahangi infected in mongolian jirds assessed as deformed embryos with globular material pre-infected for 5 months followed by compound addition at 10 mg/kg, po administered twice daily for 5 days; assay type: functional, organism-based; details: time 5.0 day; in short: as §4
Brugia pahangi [28] = assay: Antinematodal activity against Brugia pahangi infected in mongolian jirds assessed as deformed embryos with punctate pre-infected for 5 months followed by compound addition at 10 mg/kg, po administered twice daily for 5 days; assay type: functional, organism-based; details: time 5.0 day; in short: as §4
Brugia pahangi [29] = assay: Antinematodal activity against Brugia pahangi infected in mongolian jirds assessed as deformed embryos with vacuolated spaces pre-infected for 5 months followed by compound addition at 10 mg/kg, po administered twice daily for 5 days; assay type: functional, organism-based; details: time 5.0 day; in short: as §4
Brugia pahangi [30] = assay: Antinematodal activity against Brugia pahangi infected in mongolian jirds assessed as embryos with autophagolysosomes pre-infected for 5 months followed by compound addition at 10 mg/kg, po administered twice daily for 5 days; assay type: functional, organism-based; details: time 5.0 day; in short: as §4
Brugia pahangi [31] = assay: Antinematodal activity against Brugia pahangi infected in mongolian jirds assessed as embryos with mature lysosomes pre-infected for 5 months followed by compound addition at 10 mg/kg, po administered twice daily for 5 days; assay type: functional, organism-based; details: time 5.0 day; in short: as §4
Trichuris muris [32] = assay: Downregulation of Hippo gene expression in Trichuris muris at 100 uM incubated for 2 to 3 hrs; assay type: functional; details: time 2-3 hrs
In short: (§5)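 Adult female worms exposed in vitro to compound or 1% DMSO vehicle, then frozen at −80°C. RNA-seq reads aligned to the T. muris genome (PRJEB126, WBPS16) with STAR and counted per gene with featureCounts. Expression expressed as FPKM. Fold changes and significance relative to DMSO controls calculated with DESeq2.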

Trichuris muris [33] = assay: Downregulation of mTOR gene expression in Trichuris muris at 100 uM incubated for 2 to 3 hrs; assay type: functional; details: time 2-3 hrs; in short: as §5
Trichuris muris [34] = assay: Downregulation of AMPK gene expression in Trichuris muris at 100 uM incubated for 2 to 3 hrs; assay type: functional; details: time 2-3 hrs; in short: as §5
Trichuris muris [35] = assay: Downregulation of Wnt gene expression in Trichuris muris at 100 uM incubated for 2 to 3 hrs; assay type: functional; details: time 2-3 hrs; in short: as §5
Trichuris muris [36] = assay: Downregulation of fatty acid synthase expression in Trichuris muris at 100 uM incubated for 2 to 3 hrs; assay type: functional; details: time 2-3 hrs; in short: as §5
Trichuris muris [37] = assay: Downregulation of acyl-CoA synthetase expression in Trichuris muris at 100 uM incubated for 2 to 3 hrs; assay type: functional; details: time 2-3 hrs; in short: as §5
Trichuris muris [38] = assay: Downregulation of mitochondrial acyl carrier reductase expression in Trichuris muris at 100 uM incubated for 2 to 3 hrs; assay type: functional; details: time 2-3 hrs; in short: as §5
Saccharomyces cerevisiae [39] = assay: Antifungal activity against Saccharomyces cerevisiae harboring heterozygous PMP1 deletion mutant assessed as sensitivity by measuring ratio of control intensity to treatment intensity by chemogenomic screening analysis relative to control; assay type: functional
Saccharomyces cerevisiae [40] = assay: Antifungal activity against Saccharomyces cerevisiae harboring heterozygous RSC9 deletion mutant assessed as sensitivity by measuring ratio of control intensity to treatment intensity by chemogenomic screening analysis relative to control; assay type: functional
Saccharomyces cerevisiae [41] = assay: Antifungal activity against Saccharomyces cerevisiae harboring heterozygous PMC1 deletion mutant assessed as sensitivity by measuring ratio of control intensity to treatment intensity by chemogenomic screening analysis relative to control; assay type: functional
Saccharomyces cerevisiae [42] = assay: Antifungal activity against Saccharomyces cerevisiae harboring heterozygous YGR115C deletion mutant assessed as sensitivity by measuring ratio of control intensity to treatment intensity by chemogenomic screening analysis relative to control; assay type: functional
Saccharomyces cerevisiae [43] = assay: Antifungal activity against Saccharomyces cerevisiae harboring heterozygous RPC19 deletion mutant assessed as sensitivity by measuring ratio of control intensity to treatment intensity by chemogenomic screening analysis relative to control; assay type: functional

CN(CCc1ccccc1)CC(O)(Cn1cncn1)c1ccc(F)cc1F.Cl (stereo not drawn)
inhibition (INH) (Brugia pahangi [1]): 19%
inhibition (INH) (Brugia pahangi [2]): 6%
inhibition (INH) (Brugia pahangi [3]): 8%
inhibition (INH) (Brugia pahangi [4]): 14%
inhibition (INH) (Trichuris muris [5]): 15%
inhibition (INH) (Trichuris muris [6]): 10%
inhibition (INH) (Trichuris muris [7]): 1%
inhibition (INH) (Trichuris muris [8]): 0%
inhibition (INH) (Brugia pahangi [9]): 32%
inhibition (INH) (Trichuris muris [10]): 15%
log2(ratio) (Saccharomyces cerevisiae [11]): -5.53
log2(ratio) (Saccharomyces cerevisiae [12]): -4.93
log2(ratio) (Saccharomyces cerevisiae [13]): -3.12
log2(ratio) (Saccharomyces cerevisiae [14]): -2.45
log2(ratio) (Saccharomyces cerevisiae [15]): -2.17

OC(Cn1cncn1)(Cn1cncn1)c1ccc(F)cc1F [FLUCONAZOLE]
inhibition (INH) (Brugia pahangi [1]): 15%
inhibition (INH) (Brugia pahangi [2]): 7%
inhibition (INH) (Brugia pahangi [3]): 11%
inhibition (INH) (Brugia pahangi [4]): 4%
inhibition (INH) (Trichuris muris [5]): 6%
inhibition (INH) (Trichuris muris [6]): 21%
inhibition (INH) (Trichuris muris [7]): 20%
inhibition (INH) (Trichuris muris [8]): 13%
IC50 (Candida albicans [16]): > 100 µM
Activity (Candida albicans [17]): >50%
inhibition (INH) (Brugia pahangi [9]): 10%
inhibition (INH) (Trichuris muris [10]): 6%

CC(C1C2CC3CC(C2)CC1C3)N(C)CC(O)(Cn1cncn1)c1ccc(F)cc1F.Cl (stereo not drawn)
inhibition (INH) (Brugia pahangi [1]): 100%
inhibition (INH) (Brugia pahangi [2]): 100%
inhibition (INH) (Brugia pahangi [3]): 99%
inhibition (INH) (Brugia pahangi [4]): 100%
inhibition (INH) (Trichuris muris [5]): 32%
inhibition (INH) (Trichuris muris [6]): 42%
inhibition (INH) (Trichuris muris [7]): 98%
inhibition (INH) (Trichuris muris [8]): 93%
IC50 (Brugia pahangi [18]): 2.2 µM
IC50 (Trichuris muris [19]): 20.4 µM
Activity (Brugia pahangi [20]): Active
Activity (Brugia pahangi [21]): Active
Activity (Brugia pahangi [22]): Active
Activity (Brugia pahangi [23]): Active
Activity (Brugia pahangi [24]): Active
Activity (Brugia pahangi [25]): Active
Activity (Brugia pahangi [26]): Active
Activity (Brugia pahangi [27]): Active
Activity (Brugia pahangi [28]): Active
Activity (Brugia pahangi [29]): Active
Activity (Brugia pahangi [30]): Active
Activity (Brugia pahangi [31]): Active
Activity (Trichuris muris [32]): Active
Activity (Trichuris muris [33]): Active
Activity (Trichuris muris [34]): Active
Activity (Trichuris muris [35]): Active
Activity (Trichuris muris [36]): Active
Activity (Trichuris muris [37]): Active
Activity (Trichuris muris [38]): Active
inhibition (INH) (Brugia pahangi [9]): 100%
inhibition (INH) (Trichuris muris [10]): 10%
log2(ratio) (Saccharomyces cerevisiae [39]): -6.54
log2(ratio) (Saccharomyces cerevisiae [40]): -6.48
log2(ratio) (Saccharomyces cerevisiae [41]): -4.67
log2(ratio) (Saccharomyces cerevisiae [42]): -4.65
log2(ratio) (Saccharomyces cerevisiae [43]): -4.18
